We go through 16 compounds from PubChem BioAssay AID504831 (Southern Research Specialized Biocontainment Screening …, 2011).

The experiment relates to Bladder 5637 cells viability, CellTiter-Glo, 72 h. Kind of experiment: cytotoxicity in 5637 bladder cells, dose response, cytotoxicity control for bacterial capsule biogenesis inhibitors, cell-based, set 3 (AID 504831). A digest of the protocol:
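Test system: human bladder carcinoma 5637 cell line / Schedule: 72 h compound exposure of cells / Controls: Hyamine positive control, untreated cell control / Measured by: CellTiter-Glo luminescence / Read-out basis: CC50 from dose-response fit, viability versus mean cell-only control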
For the compound `O=C(Nc1cc(-c2ccccc2)sc1C(=O)O)c1ccc2c(c1)OCCO2`, the CC50 was 82.1 µM.
Turning to `O=C(Nc1cc(-c2ccccc2)sc1C(=O)O)c1cc2ccccc2o1`, the CC50 is 167 µM.
In the case of `CCOc1ccc(-c2cc(NC(=O)c3ccc(OC)c(OC)c3)c(C(=O)O)s2)cc1`, the CC50 was 82.8 µM.
With `O=C(Nc1cc(-c2ccccc2)sc1C(=O)O)c1ccc(Br)o1` the figure was 104 µM; with `O=C(Nc1cc(-c2ccccc2)sc1C(=O)O)c1ccc(Cl)s1`, 71.5 µM; with `Cc1c(C(=O)Nc2cc(-c3ccccc3)sc2C(=O)O)oc2ccccc12`, 48.7 µM.
For the compound `O=C(Nc1cc(-c2ccccc2)sc1C(=O)O)c1cccc(Cl)c1`, the CC50 is 52.6 µM.
With `O=C(Nc1cc(-c2ccccc2)sc1C(=O)O)c1cccs1` the figure was 89.3 µM; with `O=C(Nc1cc(-c2ccccc2)sc1C(=O)O)c1cccc(F)c1`, 76.9 µM.
For the compound `O=C(Nc1cc(-c2ccccc2)sc1C(=O)O)c1cc(Cl)c2c(c1)OCCO2`, the CC50 is 242 µM.
With `O=C(O)c1sc(-c2ccccc2)cc1NC(=O)C1CCCC1` the figure was 169 µM; with `O=C(O)c1sc(-c2ccccc2)cc1NC(=O)C1CCCCC1`, 115 µM; with `Cc1ccc(C(=O)Nc2cc(-c3ccccc3)sc2C(=O)O)s1`, 63.6 µM.
Regarding `Cc1onc(-c2ccccc2)c1C(=O)Nc1cc(-c2ccccc2)sc1C(=O)O`, the CC50 was 52.6 µM.
In the case of `COC(=O)c1sc(-c2ccccc2)cc1NC(=O)c1c(F)cccc1F`, the CC50 was 10.4 µM.
In the case of `CCOc1ccc(-c2cc(NC(=O)c3cccc(Cl)c3)c(C(=O)O)s2)cc1`, the CC50 is 83.9 µM.
